The source made the active and inactive calls. The calls are words filed in the database; no cut-off is given here.
Each compound was assayed against Proteinase-activated receptor 2 (Homo sapiens) (UniProt P55085) (assay: Agonist activity at PAR2 receptor in human HT-29 cells assessed as induction of intracellular calcium release at 1 uM relative to SLIGRLI-NH2). Details: not given.
Assay type: functional, cell-based
Method in brief: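 HT29 cells, Fluo-3 AM loaded, in HBSS/HEPES/probenecid buffer pH 7.4 with 2% DMSO final. Each agonist given once at 1 μM. Fluorescence (ex 495/em 520 nm) was read over 60 s after addition, and iCa2+ release was compared with SLIGRLI-NH2.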

Activity | Structure (SMILES)
142% | CC[C@H](C)[C@H](NC(=O)[C@H](CC1CCCCC1)NC(=O)c1ccno1)C(=O)NCCCCC(=O)Nc1ccc(CCN)cc1
181% | CC[C@H](C)[C@H](NC(=O)[C@H](CC1CCCCC1)NC(=O)c1ccno1)C(=O)NCCCCC(=O)N1CCC(CN)CC1
97% | CC[C@H](C)[C@H](NC(=O)[C@H](CC1CCCCC1)NC(=O)c1ccno1)C(=O)NCCC(=O)N1CCC(CN)CC1
122% | CC[C@H](C)C(NC(=O)[C@H](CC1CCCCC1)NC(=O)c1ccno1)C(=O)NCCC(=O)NCc1cccnc1 (single isomer, unassigned)
130% | CC[C@H](C)[C@H](NC(=O)[C@H](CC1CCCCC1)NC(=O)c1ccno1)C(=O)NCCCCC(=O)NCc1cccnc1
57% | CC[C@H](C)[C@H](NC(=O)[C@H](CC1CCCCC1)NC(=O)c1ccno1)C(=O)NCCCN
60% | CC[C@H](C)[C@H](NC(=O)[C@H](CC1CCCCC1)NC(=O)c1ccno1)C(=O)NCCCCCN
130% | CC[C@H](C)[C@H](NC(=O)[C@H](CC1CCCCC1)NC(=O)c1ccno1)C(=O)NCCC(=O)Nc1ccc(CCN)cc1

Each compound was assayed against Proteinase-activated receptor 2 (Homo sapiens) (UniProt P55085) (assay: Antagonist activity at PAR2 receptor in human HT-29 cells assessed as inhibition of intracellular calcium release at 50 uM relative to SLIGRLI-NH2). Details: not given.
Assay type: functional, cell-based
Method in brief: (§1)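 Single-point inhibition in Fluo-3-loaded HT29 cells. Antagonist was given at 5 or 50 μM before 2.5 μM SLIGRLI-NH2. Calcium efflux was read as fluorescence and expressed as percent inhibition, with 100% meaning complete block.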

inhibition | Structure (SMILES)
Active | CC[C@H](C)[C@H](NC(=O)[C@H](CC1CCCCC1)NC(=O)c1ccno1)C(=O)N1CCC2(CCc3ccccc32)CC1

The compounds below were run against T1, Proteinase-activated receptor 2 (Homo sapiens, UniProt P55085) (assay: Antagonist activity at PAR2 receptor in human HT-29 cells assessed as inhibition of intracellular calcium release). Details: read-out: IC50.
T1 sequence (P55085 whole entry): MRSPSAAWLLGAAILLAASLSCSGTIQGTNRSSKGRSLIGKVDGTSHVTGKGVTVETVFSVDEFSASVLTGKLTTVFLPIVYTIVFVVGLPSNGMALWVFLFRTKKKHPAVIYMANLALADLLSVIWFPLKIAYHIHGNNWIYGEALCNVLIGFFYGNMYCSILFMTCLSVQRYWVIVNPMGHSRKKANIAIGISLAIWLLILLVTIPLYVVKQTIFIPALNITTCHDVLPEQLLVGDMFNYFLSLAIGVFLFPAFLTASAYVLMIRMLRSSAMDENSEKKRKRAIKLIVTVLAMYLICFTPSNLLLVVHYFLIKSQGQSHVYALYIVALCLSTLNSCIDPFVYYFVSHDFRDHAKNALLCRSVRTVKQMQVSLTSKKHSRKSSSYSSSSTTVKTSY
Assay type: functional, cell-based

IC50 | Structure (SMILES)
57 µM | CC[C@H](C)[C@H](NC(=O)[C@H](CC1CCCCC1)NC(=O)c1ccno1)C(=O)Nc1ccc(CC(=O)N2CCOCC2)cc1

Same assay, conditions: read-out: pIC50 (converted)

IC50 | Structure (SMILES)
7.94 µM | CC[C@H](C)[C@H](NC(=O)[C@H](CC1CCCCC1)NC(=O)c1ccno1)C(=O)N1CCC2(CCc3ccccc32)CC1

Each compound was assayed against T1, Proteinase-activated receptor 2 (assay: Agonist activity at human PAR2 receptor in HEK293 cells assessed as induction of intracellular calcium release). Details: not given.
Assay type: functional, cell-based

EC50 | Structure (SMILES)
> 100 µM | CC[C@H](C)[C@H](NC(=O)[C@H](CC1CCCCC1)NC(=O)c1coc(C)n1)C(N)=O
> 50 µM | CC[C@H](C)[C@H](NC(=O)[C@H](CC1CCCCC1)NC(=O)c1ccco1)C(N)=O
> 100 µM | CC[C@H](C)[C@H](NC(=O)[C@H](CC1CCCCC1)NC(=O)c1cnccn1)C(N)=O

What follows are compounds tested against Proteinase-activated receptor 2 (Homo sapiens) (UniProt P55085) (assay: Antagonist activity at PAR2 receptor in human HT-29 cells assessed as inhibition of intracellular calcium release at 5 uM relative to SLIGRLI-NH2). Details: not given.
Assay type: functional, cell-based
Design: scale not given: the % may be the effect or the level left
Method in brief: as §1

Activity | Structure (SMILES)
40% | CC[C@H](C)[C@H](NC(=O)[C@H](CC1CCCCC1)NC(=O)c1ccno1)C(=O)N1CCN(c2ccccc2C)CC1
40% | CC[C@H](C)[C@H](NC(=O)[C@H](CC1CCCCC1)NC(=O)c1ccno1)C(=O)N1CCc2ccccc2C1
40% | CC[C@H](C)[C@H](NC(=O)[C@H](CC1CCCCC1)NC(=O)c1ccno1)C(=O)Nc1cccc2ccccc12
40% | CC[C@H](C)[C@H](NC(=O)[C@H](CC1CCCCC1)NC(=O)c1ccno1)C(=O)Nc1ccccc1-c1ccccc1
40% | CC[C@H](C)[C@H](NC(=O)[C@H](CC1CCCCC1)NC(=O)c1ccno1)C(=O)N1CCN(c2ccccc2)CC1
40% | CC[C@H](C)[C@H](NC(=O)[C@H](CC1CCCCC1)NC(=O)c1ccno1)C(=O)N1CCC2(CCc3ccccc32)CC1

What follows are compounds tested against T1, Proteinase-activated receptor 2 (assay: Agonist activity at PAR2 receptor in human HT-29 cells assessed as induction of intracellular calcium release). Details: not given.
Assay type: functional, cell-based

EC50 | Structure (SMILES)
2.2 µM | CC[C@H](C)[C@H](NC(=O)[C@H](CC1CCCCC1)NC(=O)c1ccno1)C(=O)Nc1cccc(C(=O)N2CCC(CN)CC2)c1
7.1 µM | CC[C@H](C)[C@H](NC(=O)[C@H](CC1CCCCC1)NC(=O)c1ccno1)C(=O)N1CCCCC1C(=O)N1CCC(CN)CC1 (stereo partly specified)
13.7 µM | CC[C@H](C)[C@H](NC(=O)[C@H](CC1CCCCC1)NC(=O)c1ccno1)C(=O)N1CCC(C(=O)N2CCC(CN)CC2)CC1
17.1 µM | CC[C@H](C)[C@H](NC(=O)[C@H](CC1CCCCC1)NC(=O)c1ccno1)C(=O)N1CCCC(C(=O)N2CCC(CN)CC2)C1 (stereo partly specified)
> 50 µM | CC[C@H](C)[C@H](NC(=O)[C@H](CC1CCCCC1)NC(=O)c1ccno1)C(=O)Nc1ccc(C(=O)N2CCC(CN)CC2)cc1
13.5 µM | CC[C@H](C)[C@H](NC(=O)[C@H](CC1CCCCC1)NC(=O)c1ccno1)C(=O)NC1CCN([C@@H](CC(C)C)C(=O)N2CCC(CN)CC2)C1=O (stereo partly specified)
1.1 µM | CC[C@H](C)[C@H](NC(=O)[C@H](CC1CCCCC1)NC(=O)c1ccno1)C(=O)NCc1ccc(C(=O)N2CCC(CN)CC2)cc1

Same assay, conditions: ht-29

EC50 | Structure (SMILES)
6.1 µM | CC[C@H](C)[C@H](NC(=O)[C@H](CC1CCCCC1)NC(=O)c1ccno1)C(=O)N[C@H]1CCC2SC[C@@H](C(=O)N3CCC(CN)CC3)N2C1=O (stereo partly specified)

The compounds below were run against Proteinase-activated receptor 2 (Homo sapiens) (UniProt P55085) (assay: Agonist activity at PAR2 receptor in human HT-29 cells assessed as induction of intracellular calcium release at 50 uM relative to […]). Details: not given.
Assay type: functional, cell-based
Method in brief: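 HT29 cells loaded with Fluo-3 AM in HBSS/HEPES/probenecid, pH 7.4. Compounds were tested at one concentration, 50 μM, and Ca2+ release (ex 495/em 520 nm, 60 s read) was expressed relative to 2-furoyl-LIGRLI-NH2 at the same concentration.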

Activity | Structure (SMILES)
43% | CC(C)C[C@H](NC(=O)c1ccco1)C(=O)N[C@@H](CC1CCCCC1)C(N)=O
22% | CC(C)C[C@H](NC(=O)c1ccco1)C(=O)N[C@@H](Cc1ccccc1)C(N)=O
12% | CC[C@H](C)[C@H](NC(=O)[C@@H](NC(=O)c1ccco1)C1CCCCC1)C(N)=O
67% | CC[C@H](C)[C@H](NC(=O)[C@H](Cc1ccccc1)NC(=O)c1ccco1)C(N)=O
58% | CC[C@H](C)[C@H](NC(=O)[C@H](CC1CCCCC1)NC(=O)c1ccco1)C(N)=O
19% | CC(C)C[C@H](NC(=O)c1ccco1)C(=O)N[C@@H](Cc1ccc(F)cc1)C(N)=O
38% | CC[C@H](C)[C@H](NC(=O)[C@H](CC(C)C)NC(=O)c1ccco1)C(N)=O

The compounds below were run against T2, Proteinase-activated receptor 1 (Homo sapiens) (UniProt P25116) (assay: Agonist activity at human PAR1 receptor in HEK293 cells relative to TFLLR-NH2). Details: not given.
T2 sequence (whole entry): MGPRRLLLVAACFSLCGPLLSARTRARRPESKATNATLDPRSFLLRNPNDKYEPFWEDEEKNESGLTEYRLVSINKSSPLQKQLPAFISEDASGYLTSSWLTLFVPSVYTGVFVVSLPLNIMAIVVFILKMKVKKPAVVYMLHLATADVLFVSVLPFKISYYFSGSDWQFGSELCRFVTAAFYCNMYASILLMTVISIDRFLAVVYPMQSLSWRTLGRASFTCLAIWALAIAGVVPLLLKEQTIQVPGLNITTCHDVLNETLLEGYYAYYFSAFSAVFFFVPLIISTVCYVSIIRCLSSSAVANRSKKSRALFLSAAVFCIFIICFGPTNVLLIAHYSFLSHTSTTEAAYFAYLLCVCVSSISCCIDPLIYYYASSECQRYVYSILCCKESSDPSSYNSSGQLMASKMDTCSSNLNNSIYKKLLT
Assay type: functional, cell-based

Activity | Structure (SMILES)
Active | CC[C@H](C)[C@H](NC(=O)[C@H](Cc1ccccc1)NC(=O)c1ccco1)C(N)=O

— ChEMBL document CHEMBL1268911, “Novel agonists and antagonists for human protease activated receptor 2” (J Med Chem, 2010)
